We go through 30 molecules from ChEMBL document CHEMBL1133681, “Synthesis and opioid receptor affinity of a series of 2, 4-diaryl-substituted 3,7-diazabicylononanones” (J Med Chem, 2000).

For data set [1], the target named is T1, Kappa-type opioid receptor (Homo sapiens, UniProt P41145). Kind of data set: (§1) Inhibition against [3H]diprenorphine human Opioid receptor kappa 1 at 10 umol/L.
Data set [2] concerns the target Delta-type opioid receptor (Rattus norvegicus) (UniProt P33533). Kind of data set: Inhibition against [3H]D-Ala-deltorphin opioid receptor delta 2 in rat brain membranes at 1 umol/L. It counts as cell membranes. In short, it runs like this:
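Rat brain membranes (without cerebellum, pons, medulla oblongata); 1 nM [3H]-D-Ala-deltorphine; no preincubation; 50 mM Tris-HCl pH 7.4 with BSA and 4.5 mM MgCl2; 37 °C 90 min; nonspecific binding with 10^-5 M naloxone; triplicate, GF/B filtration, scintillation counting.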

The target of data set [3] is Mu-type opioid receptor (Rattus norvegicus) (UniProt P33535). Nature of the data set: Inhibition against [3H]naloxone opioid receptor mu 1 in rat brain membranes at 1 umol/L. It counts as cell membranes. In short, it runs like this: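 Rat brain membranes (without cerebellum); 1 nM [3H]naloxone; preincubation 37 °C 40 min; incubation 50 mM Tris-HCl pH 7.4, 25 °C 30 min; nonspecific binding with 10^-5 M naloxone; triplicate, GF/B filtration, three ice-cold washes, scintillation counting.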

The target in data set [4] is T1, Kappa-type opioid receptor. Kind of data set: Inhibition against [3H]diprenorphine human Opioid receptor kappa 1.
Data set [5] concerns the target Kappa-type opioid receptor (Rattus norvegicus) (UniProt P34975). Nature of the data set: Inhibition against [3H]-CI 977 rat Opioid receptor kappa 1 at 10 umol/L.
The target in data set [6] is Delta-type opioid receptor (Rattus norvegicus) (UniProt P33533). Nature of the data set: Inhibition against [3H]DPDPE Opioid receptor delta 1 in rat brain membranes at 1 umol/L. The format is cell membranes. In short, it runs like this:
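Rat brain membranes (without cerebellum, pons, medulla oblongata); 0.25 nM [3H]Cl-DPDPE; preincubation 25 °C 30 min; 50 mM Tris-HCl pH 7.4 with BSA, 45 μM PMSF, 4.5 mM MgCl2; 25 °C 240 min; nonspecific binding with 10^-3 M naloxone; triplicate, filtration, scintillation counting.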

Data set [7] is described as follows: Acid dissociation constant was measured in experiment 2. The format is ADME. The conditions noted are these: read-out: pKa2.
Data set [8] addresses T1, Kappa-type opioid receptor. The data set is described as §1. The source holds these as a separate data set.
The nature of data set [9]: Acid dissociation constant was measured in experiment 1. It counts as ADME. The conditions noted are these: read-out: pKa1.
The nature of data set [10]: Acid dissociation constant was measured in experiment 3. It counts as ADME. The conditions noted are these: read-out: pKa3.
The nature of data set [11]: Acid dissociation constant was measured in experiment 4. It counts as ADME. The conditions noted are these: read-out: pKa4.
Data set [12] has as its target T1, Kappa-type opioid receptor. Nature of the data set: Inhibition against [3H]diprenorphine human Opioid receptor kappa 1 at 10 uM/L.
The target of data set [13] is Kappa-type opioid receptor (Mus musculus) (UniProt P33534). Nature of the data set: Antinociceptive activity evaluated against Opioid receptor kappa 1 in mice by writhing test (administered intravenously). In short, it runs like this: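 Male NMRI mice (31-37 g); writhing induced by ip 0.35 mL of 0.02% phenylquinone; writhes counted 5–20 min after phenylquinone; food and water withdrawn during test; compound given iv; ED50 derived.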
On the technique in general: An intraperitoneal irritant provokes the stretching counted in writhing tests.

Data set [14] shares this target. Nature of the data set: Antinociceptive activity evaluated against Opioid receptor kappa 1 in mice by tail-flick assay (administered intravenously). In short, it runs like this:
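Male NMRI mice (23-26 g), group-housed, ~22 °C, 12-h light-dark cycle; food and water withdrawn during testing; compound given iv; tail-flick response; ED50 derived.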
Background: Hot-plate and tail-flick tests time the reaction to a heat stimulus.

Data set [15] concerns the target T1, Kappa-type opioid receptor. Kind of data set: Inhibition against [3H]diprenorphine human Opioid receptor kappa 1 […] at 10 umol/L. The format is cell membranes.

“And” between values parts separate entries of the source, which are not always exact repeats. Equal entries are not always repeated.

Delta-type opioid receptor (Rattus norvegicus), sequence (P33533 whole entry): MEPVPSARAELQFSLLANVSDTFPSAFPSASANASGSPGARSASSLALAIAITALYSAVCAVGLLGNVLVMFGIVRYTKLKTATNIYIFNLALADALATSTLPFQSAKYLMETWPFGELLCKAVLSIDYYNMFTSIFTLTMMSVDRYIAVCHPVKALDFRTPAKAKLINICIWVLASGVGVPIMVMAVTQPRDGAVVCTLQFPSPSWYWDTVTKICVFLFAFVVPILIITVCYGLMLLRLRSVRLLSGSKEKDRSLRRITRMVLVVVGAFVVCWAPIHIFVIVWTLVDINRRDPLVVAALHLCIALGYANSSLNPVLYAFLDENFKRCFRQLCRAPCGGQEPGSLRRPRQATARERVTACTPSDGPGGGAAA
Mu-type opioid receptor (Rattus norvegicus), sequence (P33535 whole entry): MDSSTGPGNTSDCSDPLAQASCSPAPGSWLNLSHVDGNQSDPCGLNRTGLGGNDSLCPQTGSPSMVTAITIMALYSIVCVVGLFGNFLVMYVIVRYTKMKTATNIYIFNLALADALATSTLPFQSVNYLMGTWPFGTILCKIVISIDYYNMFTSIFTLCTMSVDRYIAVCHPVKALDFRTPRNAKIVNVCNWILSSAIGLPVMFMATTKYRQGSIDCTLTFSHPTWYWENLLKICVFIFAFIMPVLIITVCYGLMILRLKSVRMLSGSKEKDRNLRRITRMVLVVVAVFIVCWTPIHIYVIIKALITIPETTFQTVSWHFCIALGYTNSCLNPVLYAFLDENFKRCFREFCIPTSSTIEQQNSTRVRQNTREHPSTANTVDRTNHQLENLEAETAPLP
T1 sequence (P41145 whole entry): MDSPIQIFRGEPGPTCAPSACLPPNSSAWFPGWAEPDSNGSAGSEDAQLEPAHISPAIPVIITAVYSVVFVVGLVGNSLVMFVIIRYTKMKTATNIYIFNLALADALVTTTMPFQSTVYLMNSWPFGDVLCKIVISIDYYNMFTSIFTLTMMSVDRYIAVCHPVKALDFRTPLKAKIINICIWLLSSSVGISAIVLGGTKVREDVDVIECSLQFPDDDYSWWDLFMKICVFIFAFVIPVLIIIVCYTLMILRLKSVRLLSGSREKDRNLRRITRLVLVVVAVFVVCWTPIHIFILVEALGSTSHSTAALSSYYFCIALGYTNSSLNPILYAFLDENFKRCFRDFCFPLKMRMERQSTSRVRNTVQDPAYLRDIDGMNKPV
Kappa-type opioid receptor (Rattus norvegicus), sequence (P34975 whole entry, looked up): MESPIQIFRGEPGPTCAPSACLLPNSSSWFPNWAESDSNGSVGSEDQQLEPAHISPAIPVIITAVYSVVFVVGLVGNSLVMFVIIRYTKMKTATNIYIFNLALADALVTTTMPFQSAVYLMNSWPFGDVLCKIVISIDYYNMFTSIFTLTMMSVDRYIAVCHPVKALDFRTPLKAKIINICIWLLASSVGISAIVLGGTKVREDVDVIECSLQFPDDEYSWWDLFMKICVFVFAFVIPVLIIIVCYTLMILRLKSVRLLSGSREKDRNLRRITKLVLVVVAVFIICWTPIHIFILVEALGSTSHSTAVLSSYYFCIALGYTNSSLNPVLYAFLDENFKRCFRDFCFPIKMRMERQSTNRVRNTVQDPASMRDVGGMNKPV
Kappa-type opioid receptor (Mus musculus), sequence (P33534 whole entry): as the sequence (P34975 whole entry, looked up) above, with E11D, A17S, P51S, V308A counted along it

In the case of `COC(=O)C12CN(C)CC(C(=O)OC)(C1=O)C(c1ccc(C#N)cc1)N(C)C2c1ccc(C#N)cc1` (stereo unspecified), the inhibition (as a rule, the drop in the measured response relative to a control, in per cent) was found to be 17.2% in data set [1], 3.2% in [2] and 5.6% in [3].

With `COC(=O)C12CN(C)CC(C(=O)OC)(C1=O)C(c1ccc3ccccc3n1)N(C)C2c1ccc2ccccc2n1` (stereo unspecified), the Ki (in general, the equilibrium dissociation constant of an inhibitor or competing ligand from its target) in data set [4] was 190 nM. The values for the inhibition in data set [2] and in [3] were 11.8% and 36.6%, respectively.

`COC(=O)C12CN(C)CC(C(=O)OC)(C1=O)C(c1cccc(OC)c1)N(C)C2c1cccc(OC)c1` (stereo unspecified): the results for the inhibition in data set [1] and in data set [2] were 52.2% and -1.6%, respectively.

For the molecule `CCOC(=O)C12CN(C)CC(C(=O)OCC)(C1=O)C(c1cccc([N+](=O)[O-])c1)N(C)C2c1cccc([N+](=O)[O-])c1` (stereo unspecified), the inhibition was 6.1% in data set [2], 2.3% in data set [3] and 5.9% in [5].

Take `COC(=O)C12CN(C)CC(C(=O)OC)(C1=O)C(c1ccc([N+](=O)[O-])cc1)N(C)C2c1ccc([N+](=O)[O-])cc1` (trans isomer): the figures for the inhibition in data set [2], in data set [3] and in [5] were -4%, 4.8% and 27.8%, respectively.

Take `COC(=O)C12CN(C)CC(C(=O)OC)(C1=O)C(c1ccccc1Cl)N(C)C2c1ccccc1Cl` (stereo unspecified): the inhibition in data set [1] amounted to 65.4%; in data set [2], 1.9%; in data set [3], 2.7%.

Turning to `COC(=O)C12CN(C)CC(C(=O)OC)(C1=O)C(c1ccccc1F)N(C)C2c1ccccc1F` (stereo unspecified), the inhibition in data set [1] is 47.7%; in data set [2], 1.5%; in [3], -9.2%.

For the molecule `COC(=O)C12CN(C)CC(C(=O)OC)(C1=O)C(c1ccc(Cl)cc1)N(C)C2c1ccc(Cl)cc1` (stereo unspecified), the inhibition is 63% in data set [1], -2.1% in data set [2] and 2.2% in [3].

For `COC(=O)C12CN(C)CC(C(=O)OC)(C1=O)C(c1cccc([N+](=O)[O-])c1)N(C)C2c1cccc([N+](=O)[O-])c1` (stereo unspecified), the inhibition in [1] is 10%; in [2], -7.9%; in [6], 14%.

As for `COC(=O)C12CN(C)CC(C(=O)OC)(C1=O)C(c1ccc3ccccc3c1)N(C)C2c1ccc2ccccc2c1` (stereo unspecified), the inhibition in data set [1] was 18.6%; in data set [2], -2.1%.

Turning to `COC(=O)C12CN(C)CC(C(=O)OC)(C1=O)C(c1ccc(OC)cc1)N(C)C2c1ccc(OC)cc1` (stereo unspecified), the values for the pKa in data set [7] and in [9] were 5.51 and 9.05, respectively. In data set [8], this molecule displayed an inhibition constant (Ki) of 18 nM. Moreover, the inhibition in data set [2] turned out to be 3%; in data set [3], 26.5%.

For `COC(=O)C12CN(C)CC(C(=O)OC)(C1=O)C(c1cccc3ccccc13)N(C)C2c1cccc2ccccc12` (stereo unspecified), the inhibition in [1] turned out to be 7.8%; in data set [2] it was 1.8%.

Take `COC(=O)C12CN(C)CC(C(=O)OC)(C1=O)C(c1ccccn1)N(C)C2c1ccccn1` (stereo unspecified): the values for the pKa in data set [10] and in [11] were 3.47 and 2.03, respectively. Besides, the inhibition in [12] is 61.7%; in data set [1], 65% and 62.6%; in data set [2], -5.9% and -6.6%; in [6] it was 5%; in [3], 32.4% and 20% and 37.6%. Besides, the ED50 (usually the midpoint of the dose-response relation) was determined as 1.05 mg/kg in data set [13] and 6.7 mg/kg in data set [14].

In the case of `COC(=O)C12CN(C)CC(C(=O)OC)(C1=O)C(c1cccc(C#N)c1)N(C)C2c1cccc(C#N)c1` (stereo unspecified), the results for the inhibition in [1], in data set [2] and in data set [3] were 35.5%, 5% and 9.3%, respectively.

Turning to `COC(=O)C12CN(C)CC(C(=O)OC)(C1=O)C(c1ccc(Cl)c(Cl)c1)N(C)C2c1ccc(Cl)c(Cl)c1` (stereo unspecified), the values for the inhibition in data set [1], in data set [2] and in data set [3] were 38.9%, -5.3% and 6.1%, respectively.

As to `COC(=O)C12CN(C)CC(C(=O)OC)(C1=O)C(c1cccc(C)c1)N(C)C2c1cccc(C)c1` (stereo unspecified), the inhibition in [6] was 3.4%; in data set [3], -5.9%.

In the case of `COC(=O)C12CN(C)CC(C(=O)OC)(C1=O)C(c1cccc(F)c1)N(C)C2c1cccc(F)c1` (stereo unspecified), the pKa stood at 10.7 in data set [7] and 13.1 in [9]. Besides, in data set [4], the Ki stood at 26 nM. Also, the inhibition in [2] came to 3.2%; in [3], 5%.

For `COC(=O)C12CN(C)CC(C(=O)OC)(C1=O)C(c1ccc([N+](=O)[O-])cc1)N(C)C2c1ccc([N+](=O)[O-])cc1` (stereo in doubt), the inhibition in data set [2] is -3.1%; in [3] it was 4.6%.

The molecule `COC(=O)C12CN(C)CC(C(=O)OC)(C1=O)C(c1ccc(F)cc1)N(C)C2c1ccc(F)cc1` (stereo unspecified) showed a Ki in data set [8] of 140 nM. Further, the inhibition in data set [2] was 0.4%; in [3], 10.1%.

On to `COC(=O)C12CN(C)CC(C(=O)OC)(C1=O)C(c1ccnc3ccccc13)N(C)C2c1ccnc2ccccc12` (stereo unspecified), for which the inhibition in data set [1] is 25.8%; in data set [2] it was 1.2%; in data set [3] it was -7.1%.

Turning to `COC(=O)C12C[N+](C)(C)CC(C(=O)OC)(C1=O)C(c1ccccn1)N(C)C2c1ccccn1` (stereo unspecified), the results for the inhibition in data set [2], in [3] and in data set [5] were 3.3%, 29.2% and 96.4%, respectively.

With `COC(=O)C12CN(C)CC(C(=O)OC)(C1=O)C(c1ccccc1[N+](=O)[O-])N(C)C2c1ccccc1[N+](=O)[O-]` (stereo unspecified), the figures for the inhibition in data set [1], in data set [2] and in data set [3] were 3.4%, -1.1% and 2.9%, respectively.

In the case of `COC(=O)C12CN(C)CC(C(=O)OC)(C1=O)C(c1ccc(O)cc1)N(C)C2c1ccc(O)cc1` (stereo unspecified), the inhibition in data set [1] turned out to be 8.4%; in data set [2] it was 7.3%; in data set [3] it was 14.2%.

As for `CN1CC2(C(=O)O)C(=O)C(C(=O)O)(C1)C(c1ccccc1)N(C)C2c1ccccc1` (stereo unspecified), in [8], affinity was put at a Ki of 210 nM. Moreover, the results for the inhibition in data set [2], in data set [6] and in data set [3] were -1.6%, -0.3% and 14.5%, respectively.

Consider `CCOC(=O)C12CN(C)CC(C(=O)OCC)(C1=O)C(c1cccc(O)c1)N(C)C2c1cccc(O)c1` (stereo unspecified), for which the inhibition in data set [1] was 92.7%; in data set [2], 6.9%; in data set [3] it was 10.5%.

As for `CCOC(=O)C12CN(C)CC(C(=O)OCC)(C1=O)C(c1ccc(Cl)cc1)N(C)C2c1ccc(Cl)cc1` (stereo unspecified), in data set [4], the Ki turned out to be 1980 nM. For the same molecule, the inhibition is 1.8% in data set [2] and -5% in [3].

Turning to `COC(=O)C12CN(C)CC(C(=O)OC)(C1=O)C(c1cccnc1)N(C)C2c1cccnc1` (stereo unspecified), the inhibition in [1] was 54.8%; in data set [2], 1.1%; in data set [3], 30.7%.

Consider `COC(=O)C12CN(C)CC(C(=O)OC)(C1=O)C(c1ccncc1)N(C)C2c1ccncc1` (stereo unspecified), for which the results for the inhibition in [1], in data set [2] and in data set [3] were 12.5%, -9% and 3.1%, respectively.

For the molecule `COC(=O)C12CN(C)CC(C(=O)OC)(C1=O)C(c1cccc(Cl)c1)N(C)C2c1cccc(Cl)c1` (stereo unspecified), the figures for the pKa in [7] and in data set [9] were 9.51 and 10.6, respectively. Besides, the results for the inhibition in [15], in [6] and in data set [3] were 42.3%, -0.8% and 8.8%, respectively.

Take `COC(=O)C12CN(C)CC(C(=O)OC)(C1=O)C(c1cccc(O)c1)N(C)C2c1cccc(O)c1` (stereo unspecified): the pKa in [10] was found to be 9.12; in [11], 9.21; in data set [7], 7.97; in [9], 10.3. The values for the inhibition in data set [6] and in data set [3] were 27% and 35.6%, respectively.
